From PubChem BioAssay
Hits are enriched below; roughly 4.4% of the tested compounds scored in any of these assays.
MsrA inhibitor = inhibits bovine methionine sulfoxide reductase A | inhibition, % at 15.5 µM | AID 651718 | purified bovine MsrA, absorbance read-out | 360,000 tested, 0.75% active; in the data active = inhibition above about 4.5%
AHR activator = human AHR activation; P35869; AHR-responsive luciferase reporter cells, luminescence; activation, % at 5 µM; 320,000 tested, 2.5% active; in the data active = activation above about 47%
MsrA act = activators of bovine methionine sulfoxide reductase A; 360,000 tested, 0.3% active; activation, % at 10.6 µM; purified bovine MsrA, absorbance read-out; AID 602163; in the data active = activation above about 7.5%
m5-HT2A agonist = mouse HTR2A agonism via beta-arrestin recruitment. P35363. CHO-K1 mHTR2A beta-arrestin complementation, luminescence; percent of 30 µM serotonin response. activation, % at 7.6 µM. 360,000 tested, 0.66% active;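 active = activation above a run cutoff, the mean activation of all tested compounds plus 3 SD, cut at about 14% in these data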
Target sequence (P35363 whole entry, looked up): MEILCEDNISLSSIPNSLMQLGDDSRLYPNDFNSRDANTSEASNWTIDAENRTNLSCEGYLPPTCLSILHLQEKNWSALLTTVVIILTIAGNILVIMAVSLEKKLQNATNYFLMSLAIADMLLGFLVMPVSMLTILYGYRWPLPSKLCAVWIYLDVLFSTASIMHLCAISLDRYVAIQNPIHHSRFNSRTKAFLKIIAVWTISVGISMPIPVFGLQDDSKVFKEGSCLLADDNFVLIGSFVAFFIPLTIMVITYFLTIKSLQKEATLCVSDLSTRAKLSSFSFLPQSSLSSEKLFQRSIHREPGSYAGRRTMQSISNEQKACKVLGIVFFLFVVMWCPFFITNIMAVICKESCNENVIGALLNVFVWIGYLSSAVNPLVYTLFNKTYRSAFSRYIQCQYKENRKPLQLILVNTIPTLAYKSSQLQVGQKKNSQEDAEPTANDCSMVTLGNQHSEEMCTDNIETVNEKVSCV
Tb MetRS inh = blocks T. brucei methionyl-tRNA synthetase activity | purified T. brucei MetRS, ATP depletion, Kinase-Glo luminescence | inhibition, % at 11.9 µM | 360,000 tested, 0.4% active;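 active = inhibition above a per-plate cutoff of the control wells' mean inhibition plus 3 SD, cut at about 5.5% in these data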
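Material: T. brucei methionyl-tRNA synthetase, purified; reagent: substrates ATP, L-methionine and bulk Escherichia coli tRNA; dosing: 11.9 µM single point; timing: 15 min plus 2 h at 25 °C; detection: luminescence of leftover ATP; evaluation: % inhibition; control set: DMSO-only wells as low control; replicates: singlicate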
AI-2 QS modul = modulators of Vibrio harveyi AI-2 quorum sensing system; Vibrio harveyi JMH597 AI-2 luminescence/OD600 ratio, 9 h; stronger effect = lower value; strain lacks LuxN and CqsS sensors; 0 = neutral-control median; activity change, % at 7.5 µM; 300,000 tested, 0.4% active; AID 2094; in the data active = activity change below about -75%, passing the limit was not always enough;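 note: luminescence divided by OD600 gain over 9 h not by final OD600 alone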
A number is an active result.

`COc1cccc(OC)c1C(=O)Nc1ccc(N2CCN(S(C)(=O)=O)CC2)cc1` gave MsrA inhibitor inactive, AHR activator inactive, MsrA act inactive, m5-HT2A agonist inactive, Tb MetRS inh inactive and AI-2 QS modul inactive.
O=C(O)[C@H](Cc1c[nH]c2ccccc12)Nc1ncccc1[N+](=O)[O-] was read as MsrA inhibitor inactive, AHR activator inactive, MsrA act inactive, m5-HT2A agonist inactive, Tb MetRS inh inactive and AI-2 QS modul inactive.
`COc1ccc(C(=O)N/N=C/c2ccc(OC)c(COc3ccc(F)cc3)c2)cc1` gave MsrA inhibitor inactive, AHR activator inactive, MsrA act inactive, m5-HT2A agonist inactive, Tb MetRS inh inactive and AI-2 QS modul inactive.
Screening CCCCCCSc1ccc([C@H]2N[C@@](C)(C(=O)OC)[C@H]3C(=O)N(C)C(=O)[C@@H]23)cc1 returned MsrA inhibitor inactive, AHR activator inactive, MsrA act 8.4, m5-HT2A agonist inactive, Tb MetRS inh inactive and AI-2 QS modul inactive.
For [O-][n+]1c2cc(C(F)(F)F)ccc2c2n1CCN=C2c1ccc(Cl)cc1 the results were MsrA inhibitor inactive, AHR activator 63, MsrA act inactive, m5-HT2A agonist inactive, Tb MetRS inh inactive and AI-2 QS modul inactive.
For COC(CNC(=O)c1ccc2c(c1)nc(C)n2-c1cccc(C)c1)OC the results were MsrA inhibitor inactive, AHR activator inactive, MsrA act inactive, m5-HT2A agonist inactive, Tb MetRS inh inactive and AI-2 QS modul inactive.
`Cc1cccc(C(=O)NCCNc2nc3cc(C)c(C)cc3cc2C)c1` gave MsrA inhibitor inactive, AHR activator inactive, MsrA act inactive, m5-HT2A agonist inactive, Tb MetRS inh inactive and AI-2 QS modul inactive.
For CC1CCCC(NC(=O)C2CCN(S(=O)(=O)c3cnc[nH]3)CC2)C1C (centres undefined) the results were MsrA inhibitor inactive, AHR activator inactive, MsrA act inactive, m5-HT2A agonist inactive, Tb MetRS inh inactive and AI-2 QS modul inactive.
For O=C(NCc1cccnc1)c1c(O)c2cccc3c2n(c1=O)CCC3 the results were MsrA inhibitor inactive, AHR activator 77, MsrA act inactive, m5-HT2A agonist inactive, Tb MetRS inh inactive and AI-2 QS modul inactive.
Screening Cc1cc(C)n(C(=O)c2cccc([N+](=O)[O-])c2)n1 returned MsrA inhibitor inactive, AHR activator inactive, MsrA act inactive, m5-HT2A agonist inactive, Tb MetRS inh inactive and AI-2 QS modul inactive.
`Cc1cccc(N(CC(=O)NC2CCCCC2)C(=O)CCCC(=O)Nc2ccccn2)c1` gave MsrA inhibitor inactive, AHR activator inactive, MsrA act inactive, m5-HT2A agonist inactive, Tb MetRS inh inactive and AI-2 QS modul inactive.
Nc1[nH]c(C(=O)c2ccccc2)c(-c2ccc(Cl)cc2)c1C(=O)c1c[nH]c2ccccc12 was read as MsrA inhibitor inactive.
Screening CC(=O)N1c2ccccc2Oc2cc3ccccc3cc21 returned MsrA inhibitor inactive, AHR activator 65, MsrA act inactive, m5-HT2A agonist inactive, Tb MetRS inh inactive and AI-2 QS modul inactive.
Screening O=C(Nc1ccccc1O)c1cccc(NC(=O)c2ccco2)c1 returned MsrA inhibitor inactive, AHR activator 54, MsrA act inactive, m5-HT2A agonist inactive and Tb MetRS inh inactive.
NC(=O)C1CCN(C(=O)C2c3ccccc3C(=O)N3CCc4ccccc4C23)CC1 (centres undefined) was read as MsrA inhibitor inactive, AHR activator 61, MsrA act inactive, m5-HT2A agonist inactive, Tb MetRS inh inactive and AI-2 QS modul inactive.
COc1cc(CNn2cn[nH]c2=S)cc(Cl)c1OCc1ccc(F)cc1 was read as MsrA inhibitor inactive, AHR activator 87, MsrA act inactive, m5-HT2A agonist inactive, Tb MetRS inh inactive and AI-2 QS modul inactive.
C=CCN(CC=C)C(=S)NC(=O)c1ccc(OC)cc1 was read as MsrA inhibitor inactive, AHR activator 51, MsrA act inactive, m5-HT2A agonist inactive, Tb MetRS inh inactive and AI-2 QS modul inactive.
Screening COc1cc(NC(=O)[C@@H](Cc2ccccc2)NC(=O)[C@H]2O[C@@H](n3ccc(=O)[nH]c3=O)[C@H](O)[C@@H]2O)cc(OC)c1OC returned MsrA inhibitor inactive.
`COc1ccc(Cl)c2sc(NC(=O)C3=COCCO3)nc12` gave MsrA inhibitor inactive, AHR activator inactive, MsrA act inactive, m5-HT2A agonist inactive, Tb MetRS inh inactive and AI-2 QS modul inactive.
Screening COc1cccc(CNC(=O)[C@H]2CCCN2C(=O)C2CCCN2C(=O)c2ccc(OC)c(F)c2)c1 (some centres undefined) returned MsrA inhibitor inactive.
Screening Cc1cccc2c(N=Nc3ccccc3)c(O)[nH]c12 returned MsrA inhibitor inactive, AHR activator 76.2, MsrA act inactive, m5-HT2A agonist inactive, Tb MetRS inh inactive and AI-2 QS modul inactive.
Screening N#CCCN(/N=C/c1cccnc1)C1=NS(=O)(=O)c2ccccc21 returned MsrA inhibitor inactive, AHR activator inactive, MsrA act inactive, m5-HT2A agonist inactive, Tb MetRS inh inactive and AI-2 QS modul inactive.
For Nc1cccn2c(-c3ccc(Cl)c(Cl)c3)cnc12 the results were MsrA inhibitor inactive, AHR activator inactive, MsrA act inactive, m5-HT2A agonist inactive, Tb MetRS inh inactive and AI-2 QS modul inactive.
For CCn1c(/C=C/c2c(C)[nH]c3ccccc23)nc2ccccc2c1=O the results were MsrA inhibitor inactive, AHR activator 64.6, MsrA act inactive, m5-HT2A agonist inactive, Tb MetRS inh inactive and AI-2 QS modul inactive.
Screening COC(=O)[C@]12C[C@H](CC(=O)N3CCCC3)C(=O)N(Cc3ccc4c(c3)OCO4)C1=C[C@H](C(C)(C)C)O[C@@H]2C returned MsrA inhibitor inactive.
Cc1cc(Nc2nc(Cl)c(Cl)cc2Cl)n(-c2ccccc2)n1 was read as MsrA inhibitor inactive, AHR activator 68, MsrA act inactive, m5-HT2A agonist inactive, Tb MetRS inh inactive and AI-2 QS modul inactive.
Screening O=C(N/C=N/O)C(c1ccccc1)c1ncc(C(F)(F)F)cc1Cl (centres undefined) returned MsrA inhibitor inactive, AHR activator inactive, MsrA act inactive, m5-HT2A agonist inactive, Tb MetRS inh inactive and AI-2 QS modul inactive.
For COc1cc2c(cc1NC(=O)CSc1cccc[n+]1[O-])oc1ccccc12 the results were MsrA inhibitor inactive, AHR activator 79.9, MsrA act inactive, m5-HT2A agonist inactive, Tb MetRS inh inactive and AI-2 QS modul inactive.
For CCN(CC)C(=O)CSc1nnc2cc(C)c3ccccc3n12 the results were MsrA inhibitor inactive, AHR activator 52, MsrA act inactive, m5-HT2A agonist inactive, Tb MetRS inh inactive and AI-2 QS modul inactive.
c1ccc(Cn2nnc3c(Nc4ccc5c(c4)OCO5)nc(C4CC4)nc32)cc1 was read as MsrA inhibitor inactive, AHR activator 70, MsrA act inactive, m5-HT2A agonist inactive, Tb MetRS inh inactive and AI-2 QS modul inactive.
`O=C(Nc1ccc(F)cc1)c1ccccc1` gave MsrA inhibitor inactive, AHR activator inactive, MsrA act inactive, m5-HT2A agonist inactive, Tb MetRS inh inactive and AI-2 QS modul inactive.
Cc1cccn2c(CNCCc3ccco3)c(C(=O)N3CCOCC3)nc12 was read as MsrA inhibitor inactive, MsrA act inactive, m5-HT2A agonist inactive, Tb MetRS inh inactive and AI-2 QS modul inactive.
For CN(C)CCCN1CC(=O)N2CCc3ccc(Br)cc3C2CC1=O (centres undefined) the results were MsrA inhibitor inactive.
